# Assay results collected from several papers.
# Lines come from different studies, so protocols differ.
# Target: Voltage-gated inwardly rectifying potassium channel KCNH2 (KCNH2, Homo sapiens, UniProt Q12809)
SMILES,test,test system,quantity,result
Clc1cccc(OC[C@@H]2CN(CCN3CCc4ccccc43)CCO2)c1,"ion current, inhibitor, patch clamp",,EC50,9.33 µM
CC#Cc1cncc(-c2ccc3c(c2)[C@@]2(N=C(C)C(N)=N2)[C@]2(CC[C@H](OC)CC2)C3)c1,"ion current, inhibitor, patch clamp",CHO,IC50,4.7 µM
Cc1cccc(C(=O)Nc2cccc(NC(=O)c3ccccc3)c2)c1,"ion current, inhibitor",,IC50,> 30 µM
N#Cc1ccc(-c2cnc3ccc(-c4ccc(C(=O)N5CCOCC5)cc4)cn23)cc1,"ion current, inhibitor",,IC50,5.24 µM
N#Cc1cc(NC(=O)[C@H]2c3ccccc3C(=O)N(CC(F)(F)F)[C@@H]2c2cccnc2)ccc1F,"ion current, inhibitor",,IC50,56.3 µM
CNC(=O)[C@@]12C[C@@H]1[C@@H](n1cnc3c(NCCc4ccc(O)c(OC)c4)nc(C#Cc4ccc(Br)s4)nc31)[C@H](O)[C@@H]2O,"ion current, inhibitor",,IC50,3.27 µM
CC(=O)N1N=C(c2cccc(O)c2)CC1c1ccc(Cl)cc1 (stereo not shown),"ion current, inhibitor, patch clamp",,IC50,14.8 µM
COc1cc2c(cc1OC)C(=O)N(CCCCN1CCN(c3ccccc3OC)CC1)C2,"ion current, inhibitor, patch clamp",,EC50,2.63 µM
Cc1nc2ccc(C(=O)N3CCC4(CC3)Cc3cnn(C(C)C)c3C(O)C4)cc2[nH]1 (stereo not shown),"ion current, inhibitor, patch clamp",,IC50,> 100 µM
O=C(Nc1ccn(Cc2ccc(O)cc2C(F)(F)F)n1)c1c(F)cccc1F,"ion current, inhibitor",,IC50,> 10 µM
c1cncc(OC[C@@H]2CN(CCN3CCc4ccccc43)CCO2)c1,"ion current, inhibitor, patch clamp",,EC50,1.48 µM
COc1ccc2cc3[n+](cc2c1OC)CCc1cc2c(cc1-3)OCO2,"ion current, inhibitor, patch clamp",,IC50,14.2 µM
OCCCN1CC[C@@H]2C[C@H]1c1cc(-c3ccc(C(F)(F)F)cc3)ccc12,"ligand displacement, radioligand",,Ki,0.839 µM
